This is an account of results in ChEMBL document CHEMBL1629439, “High-throughput identification of antibacterials against methicillin-resistant Staphylococcus aureus (MRSA) and the transglycosylase” (Bioorg Med Chem, 2010).

Experiment [1] deals with Staphylococcus aureus. Kind of experiment: Antimicrobial activity against methicillin-resistant Staphylococcus aureus ATCC 33592 after 18 to 24 hrs by alamar blue assay. In kind it is functional. The note with it: Staphylococcus aureus, ATCC 33592; read-out: MIC. The method in brief:
(§1)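 Broth microdilution per NCCLS standard, Mueller-Hinton broth, 8-point twofold dilutions; exponentially growing cells at 5 10^5 cells/ml with compound, 18–24 h at 37 C; 20% Alamar blue added, fluorescence read; MIC90 taken as lowest concentration preventing at least 90% growth.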

For experiment [2], the system named is Staphylococcus aureus. Kind of experiment: Antimicrobial activity against Staphylococcus aureus ATCC 29213 after 18 to 24 hrs by alamar blue assay. (Resazurin is reduced to fluorescent resorufin, in cell work by metabolically active cells.)
The subject of experiment [3] is Pseudomonas aeruginosa. Kind of experiment: Antimicrobial activity against Pseudomonas aeruginosa ATCC 25619 after 18 to 24 hrs by alamar blue assay. In kind it is functional. The note with it: Pseudomonas aeruginosa, ATCC 25619; read-out: MIC. A digest of the protocol:
(§2)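 Broth microdilution per NCCLS in Mueller-Hinton broth, 8-point twofold dilutions, 384-well format. Exponential-phase cells at 5 × 10^5 cells/ml incubated with compound 18–24 h at 37 °C, then 20% Alamar blue added and fluorescence read. MIC90 taken as the lowest concentration preventing at least 90% bacterial growth.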

Experiment [4] is described as follows: Inhibition of transglycosylase assessed as inhibition of NBD- labelled lipid II polymerization. A digest of the protocol: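 100 µM NBD-labelled lipid II incubated 30 min with full-length PBP (EC, SA or Mtb) and 10 ng/µl N-acetylmuramidase in 50 mM Tris-HCl pH 8.0, 10 mM MgCl2, 0.1% Triton X-100, 10% DMSO, 15% MeOH. Supernatant run on anion-exchange HPLC with 20 mM–0.5 M ammonium acetate gradient. Inhibition calculated from substrate peak-area percentage. IC50 determined. S. aureus strains share one SA enzyme.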

Experiment [5] has as its system Mycolicibacterium smegmatis. Nature of the experiment: Antimicrobial activity against Mycobacterium smegmatis BCRC 11565 after 18 to 24 hrs by alamar blue assay. The note with it: Mycolicibacterium smegmatis, BCRC 11565; read-out: MIC. The format is functional. The method in brief: as §2
In experiment [6] the test system is Serratia marcescens. Nature of the experiment: Antimicrobial activity against Serratia marcescens ATCC 14756 after 18 to 24 hrs by alamar blue assay. In kind it is functional. The note with it: Serratia marcescens, ATCC 14756; read-out: MIC. A digest of the protocol: as §2
Experiment [7] has as its system Acinetobacter baumannii. Nature of the experiment: Antimicrobial activity against Acinetobacter baumannii ATCC 49139 after 18 to 24 hrs by alamar blue assay. The format is functional. Conditions: Acinetobacter baumannii, ATCC 49139; read-out: MIC. The method in brief: as §2
In experiment [8] the test system is Bacillus subtilis. Kind of experiment: Antimicrobial activity against Bacillus subtilis ATCC 23857 after 18 to 24 hrs by alamar blue assay. In kind it is functional. The method in brief: as §2
Experiment [9] deals with Stenotrophomonas maltophilia. Kind of experiment: Antimicrobial activity against Stenotrophomonas maltophilia ATCC 13637 after 18 to 24 hrs by alamar blue assay. In kind it is functional. Conditions: Stenotrophomonas maltophilia, ATCC 13637; read-out: MIC. A digest of the protocol:
as §2

In experiment [10] the test system is Escherichia coli. Kind of experiment: Antimicrobial activity against Escherichia coli ATCC […] after 18 to 24 hrs by alamar blue assay. Conditions: Escherichia coli; read-out: MIC. In kind it is functional. A digest of the protocol:
as §2

For experiment [11], the system named is Staphylococcus aureus. Kind of experiment: Antimicrobial activity against methicillin-resistant Staphylococcus aureus isolate NTUH4722 after 18 to 24 hrs by alamar blue assay. In kind it is functional. A digest of the protocol:
as §1

The subject of experiment [12] is Staphylococcus aureus. Kind of experiment: Antimicrobial activity against oxacillin- and methicillin-resistant Staphylococcus aureus isolate Sa-OXA-R2 after 18 to 24 hrs by alamar blue assay. In kind it is functional. The method in brief:
as §1

Converted amounts (≈) assume the structure as drawn.

As to `O=C(Nc1ccc(Oc2ccc3ccccc3c2Cl)c(Cl)c1)c1cc(Cl)cc(Br)c1O`, the MIC in experiment [1] is at most 2 µg/mL; in experiment [2], at most 2 µg/mL; in experiment [3], 16 µg/mL (≈ 29.8 µM); in [5] it was 0.5 µg/mL (≈ 0.93 µM); in experiment [6] it was 16 µg/mL (≈ 29.8 µM); in [7] it was 16 µg/mL (≈ 29.8 µM). Moreover, the MIC is under 0.03 µg/mL in [8]; 16 µg/mL (≈ 29.8 µM) in experiment [9]; 8 µg/mL (≈ 14.9 µM) in experiment [10]; at most 0.03 µg/mL in [11]; at most 0.03 µg/mL in [12]. In addition, the IC90 in experiment [4] was determined as 100 µM.

Take `Cc1ccc(C(C)C)c(Oc2ccc(Cl)cc2NC(=O)c2cc(Cl)cc(Cl)c2O)c1`: the MIC in experiment [1] came to 0.25 µg/mL (≈ 0.538 µM); in [2], 1 µg/mL (≈ 2.15 µM); in experiment [3], 16 µg/mL (≈ 34.4 µM); in experiment [5] it was 0.5 µg/mL (≈ 1.08 µM); in experiment [6], 16 µg/mL (≈ 34.4 µM); in experiment [7] it was 16 µg/mL (≈ 34.4 µM). The MIC was under 0.03 µg/mL in experiment [8]; 16 µg/mL (≈ 34.4 µM) in experiment [9]; 8 µg/mL (≈ 17.2 µM) in [10]; at most 0.03 µg/mL in experiment [11]; at most 0.03 µg/mL in experiment [12]. Moreover, in experiment [4], the IC90 amounted to 50 µM.

For `Cc1ccc(C)c(C(=O)c2cc(NC(=O)c3cc(Br)cc(Br)c3O)ccc2Oc2ccc(Cl)cc2)c1`, the MIC in experiment [1] stood at 32 µg/mL (≈ 50.8 µM); in experiment [2] it was 8 µg/mL (≈ 12.7 µM); in experiment [3], 16 µg/mL (≈ 25.4 µM); in [5], 0.5 µg/mL (≈ 0.794 µM); in experiment [6], 16 µg/mL (≈ 25.4 µM); in experiment [7], 16 µg/mL (≈ 25.4 µM). Also, the minimal inhibitory concentration (MIC) is under 0.03 µg/mL in [8]; 16 µg/mL (≈ 25.4 µM) in experiment [9]; 8 µg/mL (≈ 12.7 µM) in experiment [10]; at most 0.03 µg/mL in [11]; at most 0.03 µg/mL in experiment [12]. Besides, the IC90 in [4] was over 100 µM.

Take `O=C(c1ccc(Cl)cc1)c1ccc(NC(=O)c2cc(Br)cc(Br)c2O)cc1Cl`: the MIC in experiment [1] is 4 µg/mL (≈ 7.35 µM); in experiment [2], at most 2 µg/mL; in experiment [3] it was 16 µg/mL (≈ 29.4 µM); in [5], 0.5 µg/mL (≈ 0.919 µM); in [6] it was 16 µg/mL (≈ 29.4 µM); in experiment [7] it was 16 µg/mL (≈ 29.4 µM). Also, the minimal inhibitory concentration (MIC) in [8] is under 0.03 µg/mL; in [9], 16 µg/mL (≈ 29.4 µM); in [10], 8 µg/mL (≈ 14.7 µM); in experiment [11], at most 0.03 µg/mL; in [12] it was at most 0.03 µg/mL. Moreover, the IC90 in experiment [4] worked out at 100 µM.

Turning to `O=C(c1ccc(Cl)cc1)c1cc(NC(=O)c2cc(I)cc(I)c2O)ccc1Cl`, the MIC in [1] was 4 µg/mL (≈ 6.27 µM); in experiment [2] it was at most 2 µg/mL; in experiment [3], 16 µg/mL (≈ 25.1 µM); in experiment [5] it was 0.5 µg/mL (≈ 0.784 µM); in experiment [6], 16 µg/mL (≈ 25.1 µM); in [7], 16 µg/mL (≈ 25.1 µM). Moreover, the MIC in experiment [8] is under 0.03 µg/mL; in experiment [9], 16 µg/mL (≈ 25.1 µM); in experiment [10] it was 8 µg/mL (≈ 12.5 µM); in experiment [11], at most 0.03 µg/mL; in [12] it was at most 0.03 µg/mL. The concentration for an effect of 90% (IC90) in experiment [4] is 100 µM.

As for `O=C(c1ccc(NC(=O)c2cc(Br)cc(Br)c2O)c(Cl)c1)c1cccs1`, the MIC is 4 µg/mL (≈ 7.76 µM) in experiment [1]; 4 µg/mL (≈ 7.76 µM) in experiment [2]; 16 µg/mL (≈ 31 µM) in experiment [3]; 0.5 µg/mL (≈ 0.97 µM) in experiment [5]; 16 µg/mL (≈ 31 µM) in experiment [6]; 16 µg/mL (≈ 31 µM) in experiment [7]. Besides, the MIC is under 0.03 µg/mL in [8]; 16 µg/mL (≈ 31 µM) in experiment [9]; 8 µg/mL (≈ 15.5 µM) in experiment [10]; at most 0.03 µg/mL in experiment [11]; at most 0.03 µg/mL in experiment [12]. In experiment [4], the IC90 was over 100 µM.

`Cc1ccc(C(C)C)c(Oc2ccccc2NC(=O)c2cc(Br)cc(Br)c2O)c1`: the MIC in experiment [1] was 4 µg/mL (≈ 7.7 µM); in experiment [2], 1 µg/mL (≈ 1.93 µM); in experiment [3], 16 µg/mL (≈ 30.8 µM); in [5] it was 0.5 µg/mL (≈ 0.963 µM); in experiment [6] it was 16 µg/mL (≈ 30.8 µM); in [7], 16 µg/mL (≈ 30.8 µM). For the same molecule, the MIC is under 0.03 µg/mL in experiment [8]; 16 µg/mL (≈ 30.8 µM) in experiment [9]; 8 µg/mL (≈ 15.4 µM) in [10]; at most 0.03 µg/mL in experiment [11]; at most 0.03 µg/mL in experiment [12]. Besides, the IC90 in [4] is 50 µM.

One may read the MIC as the lowest concentration found to suppress growth. What is called IC90 is the concentration needed for an effect of 90%.
